Assay results as given in publication PMC7701984 (Journal of medicinal chemistry, 2019).
Marks after values point to notes of the source that are not given here.

Tests used:
Vγ9Vδ2 T cells [1] = test: Vγ9Vδ2 T cell proliferation assay; assay type: cell-based, human; details: for T cell expansion above non-stimulated baseline: positive controls at 0.1 μM; for signs of Vγ9Vδ2 T cell stimulation: proliferation assay, Supplemental Figure S1C–D
BFI = details: read-out: ITC Kd for BFI; previous ITC experiments; cited from earlier work
BTN3A1 BFI(M424A) = BTN3A1 BFI(M424A) (Homo sapiens, UniProt O00481, M424A); test: GDP-BODIPY fluorescence polarization competitive binding assay, BFI; details: n ≥ 3, ambiguous, approximate slope estimated by GraphPad
BTN3A1 BFI(R442A) = BTN3A1 BFI(R442A) (Homo sapiens, UniProt O00481, R442A); test: as above; details: n ≥ 3
BTN3A1 BFI(R448A) = BTN3A1 BFI(R448A) (Homo sapiens, UniProt O00481, R448A); test: as above; details: n ≥ 3
BTN3A1 BFI(R499A) = BTN3A1 BFI(R499A) (Homo sapiens, UniProt O00481, R499A); test: as above; details: n ≥ 3
wt-BFI domain of BTN3A1 = wt-BFI domain of BTN3A1 (Homo sapiens, UniProt O00481); test: GDP-BODIPY fluorescence polarization competitive binding assay, wt-BFI; details: n ≥ 3
BTN3A1 BFI(W421A) = BTN3A1 BFI(W421A) (Homo sapiens, UniProt O00481, W421A); test: GDP-BODIPY fluorescence polarization competitive binding assay, BFI; details: n ≥ 3
[2] = system: Human PBMCs containing naïve Vγ9Vδ2 T cells; test: IFN-γ production of PBMCs by ELISA; assay type: cell-based; details: for EC50: Homo sapiens, PBMC, 48 h, read-out: IFN-γ EC50 (μM) with 95% CI
BTN3A1 = details: previously reported ITC experiments; no reference given; cited from earlier work
Vγ9Vδ2 T cells [3] = details: read-out: Proliferation EC50 (μM) with 95% CI; footnote a; ref Hsiao 2014; cited from earlier work
[4] = system: peripheral blood mononuclear cells (PBMCs); test: Ligand uptake: disappearance of prodrug from media incubated with PBMCs; assay type: in vitro ADME; details: 10 μM with PBMCs, 24 hours, 37 °C
Outline: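 PBMCs at 1,000,000 cells/mL in T cell media were incubated at 37 °C with test prodrug at 10 μM final, or with media alone. Samples were taken at 0, 6, 24 and 48 h and spun. The supernatant was mixed with acetonitrile, re-spun and stored at −20 °C. UPLC-MS used a C18 column with a 25–80% acetonitrile gradient over 8 min. The integrated molecular-ion signal was expressed relative to t = 0.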

[5] = dose-response, 48 hours, concentration not given

BTN3A1 BFI(M424A), sequence (O00481 272-513 M424A limits assumed): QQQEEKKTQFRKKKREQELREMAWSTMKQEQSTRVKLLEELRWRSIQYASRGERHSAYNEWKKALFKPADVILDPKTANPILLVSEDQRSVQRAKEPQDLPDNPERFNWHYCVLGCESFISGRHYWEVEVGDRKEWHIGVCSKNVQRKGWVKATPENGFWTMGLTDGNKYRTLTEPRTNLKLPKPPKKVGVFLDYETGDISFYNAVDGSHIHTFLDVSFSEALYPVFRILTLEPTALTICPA
BTN3A1 BFI(R448A), sequence (O00481 272-513 R448A limits assumed): as the sequence (O00481 272-513 M424A limits assumed) above, with A153M, R177A counted along it
BTN3A1 BFI(W421A), sequence (O00481 272-513 W421A limits assumed): as the sequence (O00481 272-513 M424A limits assumed) above, with W150A, A153M counted along it
wt-BFI domain of BTN3A1, sequence (O00481 272-513 limits assumed): as the sequence (O00481 272-513 M424A limits assumed) above, with A153M counted along it
BTN3A1 BFI(R442A), sequence (O00481 272-513 R442A limits assumed): as the sequence (O00481 272-513 M424A limits assumed) above, with A153M, R171A counted along it
BTN3A1 BFI(R499A), sequence (O00481 272-513 R499A limits assumed): as the sequence (O00481 272-513 M424A limits assumed) above, with A153M, R228A counted along it

## C/C(=C\COP(=O)(O)OP(=O)(O)O)CO [Compound 1, (E)-4-hydroxy-3-methyl-but-2-enyl diphosphate]
Vγ9Vδ2 T cells [1]
  T cell expansion above non-stimulated baseline: significantly expanded T cells
BFI
  Kd: 2.36 µM
BTN3A1 BFI(M424A)
  Probe displacement (mP) range with 95% CI: 59.1^a (38 – 81) ^* mP
BTN3A1 BFI(R442A)
  Probe displacement (mP) range with 95% CI: 19.4 (13 – 26) mP
BTN3A1 BFI(R448A)
  Probe displacement (mP) range with 95% CI: 26.2 (12 – 40) mP
BTN3A1 BFI(R499A)
  Probe displacement (mP) range with 95% CI: 55.0 (21 – 78) ^* mP
wt-BFI domain of BTN3A1
  Probe displacement (mP) range with 95% CI: 30.6 (25 – 36) mP
BTN3A1 BFI(W421A)
  Probe displacement (mP) range with 95% CI: 56.7 (40 – 73) ^* mP

## O=P(O)(O)C(O)(Cn1ccnc1)P(=O)(O)O [Compound 4, zoledronate]
[2]; [5]
  stimulation of IFN-γ production: Neither zoledronate (4) nor sodium diphosphate stimulated IFN-γ production

## C/C(=C\CCP(=O)(O)O)CO [Compound 5]
BTN3A1
  ITC dissociation constant (Kd): not calculable
Vγ9Vδ2 T cells [3]
  EC50: 4 µM

## C/C(=C\CCP(=O)(OCOC(=O)C(C)(C)C)OCOC(=O)C(C)(C)C)CO [Compound 6]
Vγ9Vδ2 T cells [1]
  T cell expansion above non-stimulated baseline: significantly expanded T cells
[4]
  parent ion detected in media relative to t = 0: less than 1%

## C/C(=C\CCP(=O)(O)CP(=O)(O)O)CO [Compound 7]
[2]; 100 μM, 48 hours
  stimulation of IFN-γ production at 100 μM: did stimulate IFN-γ production
[2]
  EC50: > 100 µM

## C/C(=C\CCP(=O)(CP(=O)(OCOC(=O)C(C)(C)C)OCOC(=O)C(C)(C)C)OCOC(=O)C(C)(C)C)CO (centres unmarked) [Compound 8]
[2]
  IFN-γ potency of prodrug 8 relative to its salt 7: 100 times
  EC50: > 1 µM

## C/C(=C\CCCCP(=O)(OCOC(=O)C(C)(C)C)OCOC(=O)C(C)(C)C)CO [Compound 11, (E)-(((7-hydroxy-6-methylhept-5-en-1-yl)phosphoryl)bis(oxy))bis(methylene) bis(2,2-dimethylpropanoate)]
Vγ9Vδ2 T cells [1]; concentrations up to 100 μM
  stimulation of T cell proliferation: neither prodrug 11 nor salt 10 (Supplemental Figure S1B) stimulated T cell proliferation
[4]
  parent ion detected in media relative to t = 0: less than 1%
[2]; concentrations up to 100 μM, 48 hours
  stimulation of IFN-γ production: did not stimulate

## CC(C)=CCCCCP(=O)(OCOC(=O)C(C)(C)C)OCOC(=O)C(C)(C)C [Compound 14, (((6-Methylhept-5-en-1-yl)phosphoryl)bis(oxy))bis(methylene) bis(2,2-dimethylpropanoate)]
Vγ9Vδ2 T cells [1]
  signs of Vγ9Vδ2 T cell stimulation: neither intermediate 14 nor 15 displayed signs of Vγ9Vδ2 T cell stimulation

## COP(=O)(CCCC/C=C(\C)CO)OC [Compound 15, Dimethyl (E)-(7-hydroxy-6-methylhept-5-en-1-yl) phosphonate]
Vγ9Vδ2 T cells [1]
  signs of Vγ9Vδ2 T cell stimulation: neither intermediate 14 nor 15 displayed signs of Vγ9Vδ2 T cell stimulation

## O=P([O-])([O-])OP(=O)([O-])[O-].[Na+].[Na+].[Na+].[Na+] [NaPP, sodium diphosphate]
[2]; [5]
  stimulation of IFN-γ production: Neither zoledronate (4) nor sodium diphosphate stimulated IFN-γ production
